Experimental data from ChEMBL document CHEMBL1130116, “Synthesis and antimetastatic activity of L-iduronic acid-type 1-N-iminosugars” (1997).

Legend:
[1] = organism: Mus musculus; assay: Cell growth at 172 uM concentration in mice; assay type: functional
Outline: (§1)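 B16 BL6 cells (3×10^5) were precultured 24 h in DMEM/FBS at 37 °C, 5% CO2, then incubated with or without compound for 72 or 24 h under the same conditions. After 0.05% trypsin/0.02% EDTA release, cells were suspended in 1 mL divalent cation-free DPBS and reported as cells per mL before tail-vein injection into BDF1 mice.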

[2] = organism: Mus musculus; assay: % inhibition of metastasis at 172 uM in mice; assay type: functional
Outline: (§2)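 B16 BL6 cells (3×10^5) were precultured 24 h in DMEM/FBS (37 °C, 5% CO2), then exposed to compound for 72 or 24 h. Cells were detached with 0.05% trypsin/0.02% EDTA, and 1×10^5 cells in 0.1 mL cation-free DPBS were injected into the tail vein of female BDF1 mice (7 weeks, five per group).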

[3] = organism: Mus musculus; assay: % inhibition of metastasis at 34 uM in mice; assay type: functional; outline: as §2
[4] = organism: Mus musculus; assay: Number of tumor nodules at 34 uM of compound in mice(Range 169-115 ); assay type: functional; outline: as §2
[5] = organism: Mus musculus; assay: % inhibition of metastasis at 103 uM in mice; assay type: functional; outline: as §2
[6] = organism: Mus musculus; assay: Number of tumor nodules at 172 uM of compound in mice(Range 136-84 ); assay type: functional; outline: as §2
[7] = organism: Mus musculus; assay: Number of tumor nodules at 103 uM of compound in mice(Range 136-64 ); assay type: functional; outline: as §2
[8] = organism: Mus musculus; assay: Cell growth at 103 uM concentration in mice; assay type: functional; outline: as §1
[9] = organism: Mus musculus; assay: Cell growth at 34 MicroM concentration in mice; assay type: functional; outline: as §1
[10] = organism: Mus musculus; assay: Cell growth at 34 uM concentration in mice; assay type: functional; outline: as §1
[11] = organism: Mus musculus; assay: Number of tumor nodules at 103 uM of compound in mice(Range 160-114 ); assay type: functional; outline: as §2
[12] = organism: Mus musculus; assay: Number of tumor nodules at 172 uM of compound in mice(Range 118-23); assay type: functional; outline: as §2
[13] = organism: Mus musculus; assay: Number of tumor nodules at 34 uM of compound in mice(Range 165-133 ); assay type: functional; outline: as §2
[14] = organism: Mus musculus; assay: Cell growth at 87 uM concentration in mice; assay type: functional; outline: as §1
[15] = organism: Mus musculus; assay: Number of tumor nodules at 145 uM of compound in mice(Range 5-97 ); assay type: functional; outline: as §2
[16] = organism: Mus musculus; assay: % inhibition of metastasis at 145 uM in mice; assay type: functional; outline: as §2
[17] = organism: Mus musculus; assay: Cell growth at 29 MicroM concentration in mice; assay type: functional; outline: as §1
[18] = organism: Mus musculus; assay: Number of tumor nodules at 29 uM of compound in mice(Range 200-270 ); assay type: functional; outline: as §2
[19] = organism: Mus musculus; assay: Cell growth at 145 uM concentration in mice; assay type: functional; outline: as §1
[20] = organism: Mus musculus; assay: Number of tumor nodules at 87 uM of compound in mice(Range 122-237 ); assay type: functional; outline: as §2
[21] = organism: Mus musculus; assay: % inhibition of metastasis at 29 uM in mice; assay type: functional; outline: as §2
[22] = organism: Mus musculus; assay: % inhibition of metastasis at 87 uM in mice; assay type: functional; outline: as §2
[23] = organism: Mus musculus; assay: % inhibition of metastasis at 78 uM in mice; assay type: functional; outline: as §2
[24] = test system: B16; assay: Number of cells invaded in cell invasion assay by incubating with 258 uM of compound for 4 hr; assay type: functional, Mus musculus
Outline: (§3)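 B16 BL6 cells were cultured with compound for 72 or 24 h at 37 °C, then lifted with 0.08% sodium citrate (10 min, 37 °C), washed twice and resuspended at 1×10^6/mL in RPMI 1640 + 0.1% BSA. 100 μL went onto filters coated with 5 μg Matrigel then 10 μg laminin, with the same medium below. Incubation was 3 or 4 h at 37 °C, 5% CO2. Filters were wiped, methanol-fixed and hematoxylin-stained; invaded cells were counted in five 0.3 mm² fields (200×). Triplicates, mean ± SD; % inhibition is versus untreated cells.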

[25] = test system: B16; assay: Compound was tested in vitro, for inhibitory effect on B16BL6 cell invasion, by incubating with 258 uM of compound for 4 hr; assay type: functional, Mus musculus; outline: as §3
[26] = organism: Mus musculus; assay: Cell growth at 26 uM concentration of the compound; assay type: functional; outline: as §1
[27] = test system: B16; assay: Number of cells invaded in cell invasion assay by incubating with 129 uM of compound for 4 hr; assay type: functional, Mus musculus; outline: as §3
[28] = organism: Mus musculus; assay: Cell growth at 78 uM concentration in mice; assay type: functional; outline: as §1
[29] = organism: Mus musculus; assay: Number of tumor nodules at 26 uM of compound in mice(Range 148-276 ); assay type: functional; outline: as §2
[30] = organism: Mus musculus; assay: Number of tumor nodules at 78 uM of compound in mice(Range 89-120 ); assay type: functional; outline: as §2
[31] = organism: Mus musculus; assay: Cell growth at 129 uM concentration in mice; assay type: functional; outline: as §1
[32] = test system: B16; assay: Compound was tested in vitro, for inhibitory effect on B16BL6 cell invasion, by incubating with 129 uM of compound for 4 hr; assay type: functional, Mus musculus; outline: as §3
[33] = test system: B16; assay: Compound was tested in vitro, for inhibitory effect on B16BL6 cell invasion, by incubating with 518 uM of compound for 4 hr; assay type: functional, Mus musculus; outline: as §3
[34] = organism: Mus musculus; assay: % inhibition of metastasis at 26 uM in mice; assay type: functional; outline: as §2
[35] = organism: Mus musculus; assay: Number of tumor nodules at 129 uM of compound in mice(Range 13-87 ); assay type: functional; outline: as §2
[36] = organism: Mus musculus; assay: % inhibition of metastasis at 129 uM in mice; assay type: functional; outline: as §2
[37] = test system: B16; assay: Number of cells invaded in cell invasion assay by incubating with 518 uM of compound for 4 hr; assay type: functional, Mus musculus; outline: as §3
[38] = organism: Mus musculus; assay: Number of tumor nodules at 150 uM of compound in mice(Range 9-1 ); assay type: functional; outline: as §2
[39] = organism: Mus musculus; assay: % inhibition of metastasis at 150 uM in mice; assay type: functional; outline: as §2
[40] = organism: Mus musculus; assay: Number of tumor nodules at 90 uM of compound in mice(Range 20-7 ); assay type: functional; outline: as §2
[41] = test system: B16; assay: Compound was tested in vitro, for inhibitory effect on B16BL6 cell invasion, by incubating with 580 uM of compound for 3 hr; assay type: functional, Mus musculus; outline: as §3
[42] = organism: Mus musculus; assay: Cell growth at 150 uM concentration in mice; assay type: functional; outline: as §1
[43] = organism: Mus musculus; assay: Cell growth at 30 uM concentration in mice; assay type: functional; outline: as §1
[44] = test system: B16; assay: Compound was tested in vitro, for inhibitory effect on B16BL6 cell invasion, by incubating with 870 uM of compound for 3 hr; assay type: functional, Mus musculus; outline: as §3
[45] = organism: Mus musculus; assay: % inhibition of metastasis at 90 uM in mice; assay type: functional; outline: as §2
[46] = test system: B16; assay: Number of cells invaded in cell invasion assay by incubating with 870 uM of compound for 3 hr; assay type: functional, Mus musculus; outline: as §3
[47] = organism: Mus musculus; assay: % inhibition of metastasis at 30 uM in mice; assay type: functional; outline: as §2
[48] = test system: B16; assay: Number of cells invaded in cell invasion assay by incubating with 580 uM of compound for 3 hr; assay type: functional, Mus musculus; outline: as §3
[49] = organism: Mus musculus; assay: Cell growth at 90 uM concentration in mice; assay type: functional; outline: as §1
[50] = organism: Mus musculus; assay: Number of tumor nodules at 30 uM of compound in mice(Range 129-54 ); assay type: functional; outline: as §2

CC(=O)N[C@H]1NC[C@@H](C(=O)O)[C@H](N)[C@@H]1O
No. of cells [1]: 1.6e+07 mL
Inhibition [2]: 30.9%
Inhibition [3]: 1.4%
No. of lung metastasis [4]: 145.2
Inhibition [5]: 26.6%
No. of lung metastasis [6]: 101.6
No. of lung metastasis [7]: 108.8
No. of cells [8]: 2.1e+07 mL
No. of cells [9]: 1.6e+07 mL

CC(=O)N[C@H]1NC[C@@H](C(=O)O)[C@H](N)[C@H]1O
No. of cells [10]: 1.4e+07 mL
No. of lung metastasis [11]: 129.4
No. of cells [1]: 1.8e+07 mL
Inhibition [2]: 44.3%
Inhibition [3]: 0%
No. of lung metastasis [12]: 82
Inhibition [5]: 12.1%
No. of cells [8]: 1.4e+07 mL
No. of lung metastasis [13]: 147.2

NC1C(C(=O)O)CNC(NC(=O)C(F)(F)F)C1O (stereo not given)
No. of cells [14]: 1.6e+06 mL
No. of lung metastasis [15]: 62.4
Inhibition [16]: 75.5%
No. of cells [17]: 1.6e+06 mL
No. of lung metastasis [18]: 245.4
No. of cells [19]: 1.4e+06 mL
No. of lung metastasis [20]: 157.8
Inhibition [21]: 3.8%
Inhibition [22]: 38.1%

N=C(N)NC1C(C(=O)O)CNC(NC(=O)C(F)(F)F)C1O (stereo not given)
Inhibition [23]: 58.8%
No. of invaded cells [24]: 1.3
Inhibition [25]: 44.4%
No. of cells [26]: 1.9e+06 mL
No. of invaded cells [27]: 0.9
No. of cells [28]: 1.3e+06 mL
No. of lung metastasis [29]: 219
No. of lung metastasis [30]: 105.6
No. of cells [31]: 1.5e+06 mL
Inhibition [32]: 61.1%
Inhibition [33]: 63.9%
Inhibition [34]: 14.1%
No. of lung metastasis [35]: 48.4
Inhibition [36]: 81%
No. of invaded cells [37]: 0.9

CC(=O)NC1NCC(C(=O)O)C(N=C(N)N)C1O (stereo not given)
No. of lung metastasis [38]: 4.4
Inhibition [39]: 97%
No. of lung metastasis [40]: 13.2
Inhibition [41]: 44.8%
No. of cells [42]: 1.9e+07 mL
No. of cells [43]: 1.9e+07 mL
Inhibition [44]: 58.9%
Inhibition [45]: 91%
No. of invaded cells [46]: 17.7
Inhibition [47]: 40.1%
No. of invaded cells [48]: 23.7
No. of cells [49]: 1.7e+07 mL
No. of lung metastasis [50]: 88.2
